# Results from ChEMBL document CHEMBL3425497, “Discovery of (R)-1-(3-((2-chloro-4-(((2-hydroxy-2-(8-hydroxy-2-oxo-1,2-dihydroquinolin-5-yl)ethyl)amino)methyl)-5-methoxyphenyl)amino)-3-oxopropyl)piperidin-4-yl [1,1'-biphenyl]-2-ylcarbamate (TD-5959, GSK961081, batefenterol): first-in-class dual pharmacology multivalent muscarinic antagonist and …” (J Med Chem, 2015).
# The source made the active and inactive calls. The calls are words filed in the database; no cut-off is given here.
# Experiments:
# [1] = target: Muscarinic acetylcholine receptor M3 (Homo sapiens, UniProt P20309); assay: Displacement of [3H]NMS from human muscarinic M3 receptor expressing CHO-K1 cells incubated for 60 mins or 6 hrs by liquid scintillation counting; type: cell-based
# [2] = target: Beta-2 adrenergic receptor (Homo sapiens, UniProt P07550); assay: Agonist activity at human beta2 adrenergic receptor expressed in HEK293 cells assessed as cAMP accumulation using [125I]cAMP by scintillation counting; type: functional, cell-based
# Cavia porcellus [3] = assay: Bronchoprotection in male Duncan Hartley guinea pig bronchoconstriction einthoven model assessed as inhibition of methacholine-induced bronchoconstriction at 100 microg/ml, inhalation after 24 hrs by in vivo muscarinic acetylcholine receptor antagonist activity assay; type: functional; parameters: scale not given: the % may be the effect or the level left
# Procedure, shortened: (§1)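 Einthoven bronchoprotection in guinea pigs, read as % bronchoprotection 24 h after inhaled dosing. The TFA salt was used in the initial experiments. For one compound, the edisylate salt was compared with the TFA form. Group sizes were n = 3–8.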
# Cavia porcellus [4] = assay: Bronchoprotection in male Duncan Hartley guinea pig bronchoconstriction einthoven model assessed as inhibition of methacholine-induced bronchoconstriction at 100 microg/ml, inhalation after 24 hrs by in vivo beta2 adrenergic receptor agonist activity assay; type: functional; parameters: scale not given: the % may be the effect or the level left; procedure, shortened: as §1
# Cavia porcellus [5] = assay: Bronchoprotection in male Duncan Hartley guinea pig bronchoconstriction einthoven model assessed as inhibition of methacholine-induced bronchoconstriction at 10 microg/ml, inhalation after 24 hrs by in vivo muscarinic acetylcholine receptor antagonist activity assay; type: functional; parameters: scale not given: the % may be the effect or the level left
# Procedure, shortened: (§2)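 Guinea pig Einthoven bronchoprotection model after test compound dosing (TFA salt in initial experiments). % bronchoprotection was scored separately as MA, BA and combined MABA activity, at 1.5 h or 24 h postdose; n = 3–8 animals per group.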
# Cavia porcellus [6] = assay: Bronchoprotection in male Duncan Hartley guinea pig bronchoconstriction einthoven model assessed as inhibition of methacholine-induced bronchoconstriction at 10 microg/ml, inhalation after 24 hrs by in vivo beta2 adrenergic receptor agonist activity assay; type: functional, organism-based; procedure, shortened: as §2
# Cavia porcellus [7] = assay: Bronchoprotection in male Duncan Hartley guinea pig bronchoconstriction einthoven model assessed as inhibition of methacholine-induced bronchoconstriction at 10 microg/ml, inhalation after 24 hrs by in vivo muscarinic antagonist and beta2 agonist activity assay; type: functional, organism-based; procedure, shortened: as §2
# Cavia porcellus [8] = assay: Bronchoprotection in male Duncan Hartley guinea pig bronchoconstriction einthoven model assessed as inhibition of methacholine-induced bronchoconstriction at 10 microg/ml, inhalation after 1.5 hrs by in vivo muscarinic acetylcholine receptor antagonist activity assay; type: functional; parameters: scale not given: the % may be the effect or the level left; procedure, shortened: as §2
# Cavia porcellus [9] = assay: Bronchoprotection in male Duncan Hartley guinea pig bronchoconstriction einthoven model assessed as inhibition of methacholine-induced bronchoconstriction at 10 microg/ml, inhalation after 1.5 hrs by in vivo beta2 adrenergic receptor agonist activity assay; type: functional, organism-based; procedure, shortened: as §2
# Cavia porcellus [10] = assay: Bronchoprotection in male Duncan Hartley guinea pig bronchoconstriction einthoven model assessed as inhibition of methacholine-induced bronchoconstriction at 10 microg/ml, inhalation after 1.5 hrs by in vivo muscarinic antagonist and beta2 agonist activity assay; type: functional, organism-based; procedure, shortened: as §2
# Cavia porcellus [11] = species: Cavia porcellus; assay: Antisialagogue activity in guinea pig assessed as inhibition of pilocarpine-induced sialagogue response at 10 ug/ml, inhalation after 1.5 hrs; type: functional
# Cavia porcellus [12] = assay: Bronchoprotection in male Duncan Hartley guinea pig bronchoconstriction einthoven model assessed as inhibition of methacholine-induced bronchoconstriction at 100 microg/ml, inhalation after 1.5 hrs by in vivo muscarinic acetylcholine receptor antagonist activity assay; type: functional; parameters: scale not given: the % may be the effect or the level left
# Cavia porcellus [13] = assay: Bronchoprotection in male Duncan Hartley guinea pig bronchoconstriction einthoven model assessed as inhibition of methacholine-induced bronchoconstriction at 100 microg/ml, inhalation after 1.5 hrs by in vivo beta2 adrenergic receptor agonist activity assay; type: functional; parameters: scale not given: the % may be the effect or the level left
# Cavia porcellus [14] = species: Cavia porcellus; assay: Antisialagogue activity in guinea pig assessed as inhibition of pilocarpine-induced sialagogue response at 100 ug/ml, inhalation after 1.5 hrs; type: functional
# Procedure, shortened: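 Guinea pigs were pretreated with test compound by inhalation. At 1.5 h post-dose they were challenged with pilocarpine. The sialagogue (salivation) response was recorded as % inhibition.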
# Cavia porcellus [15] = assay: Bronchoprotection in male Duncan Hartley guinea pig bronchoconstriction einthoven model assessed as inhibition of methacholine-induced bronchoconstriction at 100 microg/ml, inhalation after 24 hrs by in vivo muscarinic antagonist and beta2 agonist activity assay; type: functional; parameters: scale not given: the % may be the effect or the level left; procedure, shortened: as §1
# Cavia porcellus [16] = assay: Bronchoprotection in male Duncan Hartley guinea pig bronchoconstriction einthoven model assessed as inhibition of methacholine-induced bronchoconstriction at 100 microg/ml, inhalation after 1.5 hrs by in vivo muscarinic antagonist and beta2 agonist activity assay; type: functional; parameters: scale not given: the % may be the effect or the level left
# Beta-2 adrenergic receptor, sequence (P07550 whole entry): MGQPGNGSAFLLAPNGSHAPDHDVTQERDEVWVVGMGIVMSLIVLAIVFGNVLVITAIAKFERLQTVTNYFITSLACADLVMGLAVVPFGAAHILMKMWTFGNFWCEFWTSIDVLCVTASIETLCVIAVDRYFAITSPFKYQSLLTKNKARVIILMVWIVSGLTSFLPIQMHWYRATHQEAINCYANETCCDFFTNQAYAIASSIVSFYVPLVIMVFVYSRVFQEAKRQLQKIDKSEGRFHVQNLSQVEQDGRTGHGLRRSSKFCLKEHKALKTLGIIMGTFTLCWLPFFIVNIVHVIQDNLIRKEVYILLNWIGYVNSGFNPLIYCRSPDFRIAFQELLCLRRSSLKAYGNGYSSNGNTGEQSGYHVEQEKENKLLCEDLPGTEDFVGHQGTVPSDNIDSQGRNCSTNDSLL
# Muscarinic acetylcholine receptor M3, sequence (P20309 whole entry): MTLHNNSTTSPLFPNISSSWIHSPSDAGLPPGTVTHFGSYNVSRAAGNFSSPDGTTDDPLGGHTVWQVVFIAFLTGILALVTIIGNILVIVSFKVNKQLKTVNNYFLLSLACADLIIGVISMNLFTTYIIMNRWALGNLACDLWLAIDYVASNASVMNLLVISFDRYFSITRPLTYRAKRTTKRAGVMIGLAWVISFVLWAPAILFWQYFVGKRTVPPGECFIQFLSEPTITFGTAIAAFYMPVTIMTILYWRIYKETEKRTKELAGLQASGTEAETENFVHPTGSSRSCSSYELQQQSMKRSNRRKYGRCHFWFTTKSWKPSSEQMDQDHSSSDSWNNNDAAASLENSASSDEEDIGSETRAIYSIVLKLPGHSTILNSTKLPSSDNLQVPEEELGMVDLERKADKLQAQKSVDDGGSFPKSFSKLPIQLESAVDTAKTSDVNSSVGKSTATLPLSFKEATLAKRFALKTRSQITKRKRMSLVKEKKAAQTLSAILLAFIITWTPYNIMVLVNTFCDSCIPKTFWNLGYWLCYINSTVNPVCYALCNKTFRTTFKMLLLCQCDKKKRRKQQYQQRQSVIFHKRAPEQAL
compound,measurement,setting,value
COc1c(CNC[C@H](O)c2ccc(O)c3[nH]c(=O)ccc23)ccc(NC(=O)CCN2CCC(OC(=O)Nc3ccccc3-c3ccccc3)CC2)c1Cl,Ki,[1],631 pM
same,EC50,[2],398 pM
COc1cc(N(C)C(=O)CCN2CCC(OC(=O)Nc3ccccc3-c3ccccc3)CC2)c(Cl)cc1CNC[C@H](O)c1ccc(O)c2[nH]c(=O)ccc12,Ki,[1],316 pM
same,EC50,[2],794 pM
COc1c(CNC[C@H](O)c2ccc(O)c3[nH]c(=O)ccc23)ccc(NC(=O)CCN2CCC(OC(=O)Nc3ccccc3-c3ccccc3)CC2)c1C,Ki,[1],501 pM
same,EC50,[2],251 pM
Cc1cc(C(=O)NCCN2CCC(OC(=O)Nc3ccccc3-c3ccccc3)CC2)c(C)cc1CNC[C@H](O)c1ccc(O)c2[nH]c(=O)ccc12,Ki,[1],3160 pM
same,EC50,[2],158 pM
COc1cc(NC(=O)CCN2CCC(OC(=O)Nc3ccccc3-c3ccccc3)CC2)c(C)cc1CNC[C@H](O)c1ccc(O)c2[nH]c(=O)ccc12,Ki,[1],316 pM
same,EC50,[2],316 pM
COc1ccc(NC(=O)CCN2CCC(OC(=O)Nc3ccccc3-c3ccccc3)CC2)cc1CCNC[C@H](O)c1ccc(O)c2[nH]c(=O)ccc12,Ki,[1],2000 pM
same,EC50,[2],794 pM
COc1cc(N(C)C(=O)CCN2CCC(OC(=O)Nc3ccccc3-c3ccccc3)CC2)ccc1CNC[C@H](O)c1ccc(O)c2[nH]c(=O)ccc12,Ki,[1],631 pM
same,EC50,[2],50100 pM
COc1cc(C(=O)NCCN2CCC(OC(=O)Nc3ccccc3-c3ccccc3)CC2)ccc1CNC[C@H](O)c1ccc(O)c2[nH]c(=O)ccc12,Ki,[1],6310 pM
same,EC50,[2],1580 pM
O=C(Nc1ccccc1-c1ccccc1)OC1CCN(CCNC(=O)c2ccc(CNC[C@H](O)c3ccc(O)c4[nH]c(=O)ccc34)cc2)CC1,Ki,[1],631 pM
same,EC50,[2],501 pM
same,Activity,Cavia porcellus [3],74%
same,Activity,Cavia porcellus [4],20%
C[N+]1(C)[C@@H]2C[C@@H](OC(=O)C(O)(c3cccs3)c3cccs3)C[C@H]1[C@@H]1O[C@@H]12 [TIOTROPIUM],Activity,Cavia porcellus [5],75%
same,Activity,Cavia porcellus [6],inactive
same,Activity,Cavia porcellus [7],inactive
same,Activity,Cavia porcellus [8],90%
same,Activity,Cavia porcellus [9],inactive
same,Activity,Cavia porcellus [10],inactive
same,inhibition (INH),Cavia porcellus [11],99%
COc1cc(CNC[C@H](O)c2ccc(O)c3[nH]c(=O)ccc23)ccc1NC(=O)CCN1CCC(OC(=O)Nc2ccccc2-c2ccccc2)CC1,Ki,[1],1580 pM
same,EC50,[2],501 pM
same,Activity,Cavia porcellus [3],22%
same,Activity,Cavia porcellus [4],33%
O=C(CCN1CCC(OC(=O)Nc2ccccc2-c2ccccc2)CC1)NCCCCCNC[C@H](O)c1ccc(O)c2[nH]c(=O)ccc12,Ki,[1],100 pM
same,EC50,[2],126 pM
Cc1cc(NC(=O)CCN2CCC(OC(=O)Nc3ccccc3-c3ccccc3)CC2)ccc1CNC[C@H](O)c1ccc(O)c2[nH]c(=O)ccc12,Ki,[1],1260 pM
same,EC50,[2],200 pM
O=C(CCN1CCC(OC(=O)Nc2ccccc2-c2ccccc2)CC1)N[C@H]1CC[C@H](CNC[C@H](O)c2ccc(O)c3[nH]c(=O)ccc23)CC1,Ki,[1],316 pM
same,EC50,[2],158 pM
O=C(CCN1CCC(OC(=O)Nc2ccccc2-c2ccccc2)CC1)Nc1ccc(CNC[C@H](O)c2ccc(O)c3[nH]c(=O)ccc23)cc1Cl,Ki,[1],200 pM
same,EC50,[2],251 pM
same,Activity,Cavia porcellus [4],25%
O=C(CCN1CCC(OC(=O)Nc2ccccc2-c2ccccc2)CC1)Nc1ccc(CNC[C@H](O)c2ccc(O)c3[nH]c(=O)ccc23)c(Cl)c1,Ki,[1],200 pM
same,EC50,[2],501 pM
COc1cc(NC(=O)CCN2CCC(OC(=O)Nc3ccccc3-c3ccccc3)CC2)ccc1CNC[C@H](O)c1ccc(O)c2[nH]c(=O)ccc12,Ki,[1],158 pM
same,EC50,[2],251 pM
same,Activity,Cavia porcellus [3],81%
same,Activity,Cavia porcellus [4],72%
same,Activity,Cavia porcellus [12],94%
same,Activity,Cavia porcellus [13],70%
same,inhibition (INH),Cavia porcellus [14],-3%
O=C(Nc1ccccc1-c1ccccc1)OC1CCN(CCCCCCCCCNC[C@H](O)c2ccc(O)c3[nH]c(=O)ccc23)CC1,Activity,Cavia porcellus [3],72%
same,Activity,Cavia porcellus [4],10%
same,Activity,Cavia porcellus [12],94%
same,Activity,Cavia porcellus [13],63%
O=C(CCN1CCC(OC(=O)Nc2ccccc2-c2ccccc2)CC1)Nc1cccc(CCNC[C@H](O)c2ccc(O)c3[nH]c(=O)ccc23)c1,Ki,[1],1000 pM
same,EC50,[2],100 pM
same,Activity,Cavia porcellus [3],51%
same,Activity,Cavia porcellus [4],46%
same,Activity,Cavia porcellus [15],72%
same,Activity,Cavia porcellus [12],77%
same,Activity,Cavia porcellus [13],80%
same,Activity,Cavia porcellus [16],93%
same,inhibition (INH),Cavia porcellus [14],23%
Cc1cc(CNC[C@H](O)c2ccc(O)c3[nH]c(=O)ccc23)ccc1NC(=O)CCN1CCC(OC(=O)Nc2ccccc2-c2ccccc2)CC1,Ki,[1],50.1 pM
same,EC50,[2],200 pM
same,Activity,Cavia porcellus [3],92%
same,Activity,Cavia porcellus [4],20%
same,Activity,Cavia porcellus [15],96%
COc1ccc(CCNC[C@H](O)c2ccc(O)c3[nH]c(=O)ccc23)cc1NC(=O)CCN1CCC(OC(=O)Nc2ccccc2-c2ccccc2)CC1,Ki,[1],7940 pM
same,EC50,[2],1260 pM
CN(CCN1CCC(OC(=O)Nc2ccccc2-c2ccccc2)CC1)C(=O)c1ccc(CNC[C@H](O)c2ccc(O)c3[nH]c(=O)ccc23)cc1,Ki,[1],794 pM
same,EC50,[2],251 pM
Cc1cc(CNC[C@H](O)c2ccc(O)c3[nH]c(=O)ccc23)ccc1N(C)C(=O)CCN1CCC(OC(=O)Nc2ccccc2-c2ccccc2)CC1,Ki,[1],200 pM
same,EC50,[2],3980 pM
O=C(CCN1CCC(OC(=O)Nc2ccccc2-c2ccccc2)CC1)Nc1ccc(CNC[C@H](O)c2ccc(O)c3[nH]c(=O)ccc23)cc1,Ki,[1],79.4 pM
same,EC50,[2],251 pM
same,Activity,Cavia porcellus [3],98%
same,Activity,Cavia porcellus [4],-2%
same,Activity,Cavia porcellus [13],47%
same,inhibition (INH),Cavia porcellus [14],82%
NC(=O)C(c1ccccc1)(c1ccccc1)[C@@H]1CCN(CCc2ccc3c(c2)CCO3)C1 [DARIFENACIN],Activity,Cavia porcellus [3],72%
same,Activity,Cavia porcellus [4],43%
same,Activity,Cavia porcellus [15],inactive
same,Activity,Cavia porcellus [12],inactive
same,Activity,Cavia porcellus [13],74%
same,Activity,Cavia porcellus [16],inactive
